Our source for the MIC values is ChEMBL document CHEMBL1629638, “Pyrosequencing using the single-nucleotide polymorphism protocol for rapid determination of TEM- and SHV-type extended-spectrum beta-lactamases in clinical isolates and identification of the novel beta-lactamase genes blaSHV-48, blaSHV-105, and blaTEM-155” (2009).

Holding throughout (format): functional
The test system of test [1] is Escherichia coli. In words: Antimicrobial activity against Escherichia coli DH5[alpha] isolate GC 7668 expressing bla SHV-48 gene by microdilution method in presence of clavulanic acid. In outline:
(§1)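 Broth microdilution MIC. Plates of serial antibiotic dilutions inoculated to 10^5 CFU/ml and incubated 18 to 22 h at 35°C in ambient air. MIC is the lowest concentration giving complete growth inhibition by unaided eye. The recombinant strains carry shotgun-cloned bla genes in pCLL2300.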

The test system of test [2] is Escherichia coli. Briefly: Antimicrobial activity against Escherichia coli DH5[alpha] isolate GC 8128 expressing bla SHV-105 gene by microdilution method in presence of clavulanic acid. In outline:
as §1
For orientation: Dilution methods test growth across graded concentrations, often in twofold steps.

Test [3] has as its system Escherichia coli. In words: Antimicrobial activity against Escherichia coli DH5[alpha] isolate GC 8133 expressing bla […] gene by microdilution method in presence of clavulanic acid. The method in brief:
as §1

Test [4] has as its system Escherichia coli. In words: Antimicrobial activity against Escherichia coli DH5[alpha] by microdilution method in presence of clavulanic acid. In outline: as §1
Test [5] relates to Escherichia coli. Briefly: Antimicrobial activity against Escherichia coli DH5[alpha] isolate GC 8130 expressing bla SHV-1 gene by microdilution method in presence of clavulanic acid. In outline:
as §1

Test [6] has as its system Escherichia coli. Briefly: Antimicrobial activity against Escherichia coli ATCC 25922 by microdilution method in presence of clavulanic acid. In outline: as §1
Test [7] concerns Escherichia coli. In words: Antimicrobial activity against Escherichia coli DH5[alpha] isolate GC 8128 expressing bla SHV-105 gene by microdilution method. The method in brief:
(§2)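 Recombinant strains carrying the cloned β-lactamase gene (shotgun cloned into pCLL2300, confirmed by standard sequencing) tested by broth microdilution. Serial antibiotic dilutions were inoculated to 10^5 CFU/ml and incubated 18 to 22 h at 35°C in ambient air. MIC was the lowest concentration completely inhibiting growth by unaided eye.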

Test [8] concerns Escherichia coli. Briefly: Antimicrobial activity against Escherichia coli DH5[alpha] isolate GC 7668 expressing bla SHV-48 gene by microdilution method. In outline:
(§3)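 Broth microdilution MIC. Plates with serial dilutions of each β-lactam inoculated to 10^5 CFU/ml, incubated 18 to 22 h at 35°C in ambient air. MIC = lowest concentration completely inhibiting growth by unaided eye. Strains carrying the novel β-lactamases are recombinants, with the genes shotgun cloned into pCLL2300.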

The subject of test [9] is Escherichia coli. In words: Antimicrobial activity against Escherichia coli DH5[alpha] isolate GC 8133 expressing bla […] gene by microdilution method. The method in brief:
as §2

In test [10] the test system is Escherichia coli. Briefly: Antimicrobial activity against Escherichia coli DH5[alpha] by microdilution method. In outline:
as §3

Test [11] concerns Escherichia coli. In words: Antimicrobial activity against Escherichia coli ATCC 25922 by microdilution method. In outline:
as §3

For test [12], the system named is Escherichia coli. Briefly: Antimicrobial activity against Escherichia coli DH5[alpha] isolate GC 8130 expressing bla SHV-1 gene by microdilution method. The method in brief:
as §3

Test [13] concerns Escherichia coli. Briefly: Antimicrobial activity against Escherichia coli DH5[alpha] isolate GC 8128 expressing bla SHV-105 gene by Etest method in presence of clavulanic acid. The method in brief: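 The blaSHV-105 gene was shotgun-cloned into vector pCLL2300, and the insert was confirmed by standard sequencing. The recombinant E. coli strain carrying it was tested against a β-lactam panel in Etest format.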

Test [14] deals with Escherichia coli. In words: Antimicrobial activity against Escherichia coli DH5[alpha] isolate GC 7668 expressing bla SHV-48 gene by Etest method.
Test [15] concerns Escherichia coli. In words: Antimicrobial activity against Escherichia coli DH5[alpha] isolate GC 8130 expressing bla SHV-1 gene by Etest method in presence of clavulanic acid.
For test [16], the system named is Escherichia coli. Briefly: Antimicrobial activity against Escherichia coli ATCC 25922 by Etest method.
Test [17] concerns Escherichia coli. Briefly: Antimicrobial activity against Escherichia coli DH5[alpha] isolate GC 8133 expressing bla […] gene by Etest method.
For test [18], the system named is Escherichia coli. Briefly: Antimicrobial activity against Escherichia coli DH5[alpha] by Etest method in presence of clavulanic acid.
Test [19] has as its system Escherichia coli. Briefly: Antimicrobial activity against Escherichia coli DH5[alpha] by Etest method.
Test [20] concerns Escherichia coli. Briefly: Antimicrobial activity against Escherichia coli DH5[alpha] isolate GC 7668 expressing bla SHV-48 gene by Etest method in presence of clavulanic acid.
The test system of test [21] is Escherichia coli. Briefly: Antimicrobial activity against Escherichia coli DH5[alpha] isolate GC 8128 expressing bla SHV-105 gene by Etest method.
The test system of test [22] is Escherichia coli. Briefly: Antimicrobial activity against Escherichia coli ATCC 25922 by Etest method in presence of clavulanic acid.
Test [23] deals with Escherichia coli. In words: Antimicrobial activity against Escherichia coli DH5[alpha] isolate GC 8133 expressing bla […] gene by Etest method in presence of clavulanic acid.
The test system of test [24] is Escherichia coli. Briefly: Antimicrobial activity against Escherichia coli DH5[alpha] isolate GC 8130 expressing bla SHV-1 gene by Etest method.
Test [25] concerns Escherichia coli. Briefly: Antimicrobial activity against Escherichia coli DH5[alpha] isolate GC 8128 expressing bla SHV-105 gene by microdilution method in presence of Tazobactam. The method in brief:
as §1

The subject of test [26] is Escherichia coli. Briefly: Antimicrobial activity against Escherichia coli DH5[alpha] isolate GC 7668 expressing bla SHV-48 gene by microdilution method in presence of Tazobactam. The method in brief:
as §1

In test [27] the test system is Escherichia coli. In words: Antimicrobial activity against Escherichia coli ATCC 25922 by microdilution method in presence of Tazobactam. The method in brief:
as §1

In test [28] the test system is Escherichia coli. Briefly: Antimicrobial activity against Escherichia coli DH5[alpha] by microdilution method in presence of Tazobactam. In outline:
as §1

Test [29] deals with Escherichia coli. In words: Antimicrobial activity against Escherichia coli DH5[alpha] isolate GC 8133 expressing bla […] gene by microdilution method in presence of Tazobactam. The method in brief: as §1
Test [30] has as its system Escherichia coli. Briefly: Antimicrobial activity against Escherichia coli DH5[alpha] isolate GC 8130 expressing bla SHV-1 gene by microdilution method in presence of Tazobactam. The method in brief:
as §1

In brackets after ≈: the same amount, converted by molar mass.

What is called MIC is the smallest concentration in the dilution series that meets the test's criterion for growth inhibition. In the case of `CC1(C)S[C@@H]2[C@H](NC(=O)[C@H](N)c3ccc(O)cc3)C(=O)N2[C@H]1C(=O)O` [AMOXICILLIN], the MIC was found to be 32 µg/mL with Escherichia coli [1]; 16 µg/mL with Escherichia coli [2]; 32 µg/mL with Escherichia coli [3]; 8 µg/mL in the test with Escherichia coli [4]; 16 µg/mL in the test on Escherichia coli [5]; 8 µg/mL in the test on Escherichia coli [6].
For the compound `CC1(C)S[C@@H]2[C@H](NC(=O)[C@H](N)c3ccccc3)C(=O)N2[C@H]1C(=O)O` [AMPICILLIN], the minimum inhibitory concentration (MIC) in the test with Escherichia coli [7] is more than 128 µg/mL; against Escherichia coli [8], more than 128 µg/mL; against Escherichia coli [9], more than 128 µg/mL; against Escherichia coli [10], 8 µg/mL (≈ 22.9 µM); with Escherichia coli [11], 4 µg/mL (≈ 11.4 µM); against Escherichia coli [12] it was more than 128 µg/mL.
On to `C[C@H]1[C@H](NC(=O)/C(=N\OC(C)(C)C(=O)O)c2csc(N)n2)C(=O)N1S(=O)(=O)O` [AZTREONAM], for which the MIC in the test on Escherichia coli [7] is more than 128 µg/mL; against Escherichia coli [8], 0.5 µg/mL (≈ 1.15 µM); against Escherichia coli [9] it was more than 128 µg/mL; against Escherichia coli [10], not above 0.125 µg/mL; against Escherichia coli [11], 0.25 µg/mL (≈ 0.574 µM); against Escherichia coli [12], 0.25 µg/mL (≈ 0.574 µM).
Consider `CO/N=C(\C(=O)N[C@@H]1C(=O)N2C(C(=O)[O-])=C(C[N+]3(C)CCCC3)CS[C@H]12)c1csc(N)n1` [CEFEPIME], for which the MIC is 16 µg/mL (≈ 33.3 µM) in the test on Escherichia coli [7]; 0.5 µg/mL (≈ 1.04 µM) with Escherichia coli [8]; 128 µg/mL (≈ 266 µM) in the test on Escherichia coli [9]; not above 0.125 µg/mL in the test with Escherichia coli [10]; not above 0.125 µg/mL against Escherichia coli [11].
Consider `CO/N=C(\C(=O)N[C@@H]1C(=O)N2C(C(=O)O)=C(COC(C)=O)CS[C@H]12)c1csc(N)n1` [CEFOTAXIME], for which the MIC with Escherichia coli [13] is 0.032 µg/mL; in the test on Escherichia coli [7], 128 µg/mL (≈ 281 µM); against Escherichia coli [8] it was not above 0.125 µg/mL; against Escherichia coli [14], less than 0.25 µg/mL; with Escherichia coli [15] it was 0.023 µg/mL; against Escherichia coli [16] it was less than 0.25 µg/mL. The MIC is 2 µg/mL (≈ 4.39 µM) with Escherichia coli [17]; 0.023 µg/mL in the test on Escherichia coli [18]; less than 0.25 µg/mL in the test on Escherichia coli [19]; 0.023 µg/mL with Escherichia coli [20]; 32 µg/mL (≈ 70.3 µM) in the test on Escherichia coli [9]; not above 0.125 µg/mL against Escherichia coli [10]. The MIC against Escherichia coli [11] is not above 0.125 µg/mL; with Escherichia coli [12], not above 0.125 µg/mL; with Escherichia coli [21] it was more than 16 µg/mL; with Escherichia coli [22], 0.047 µg/mL; in the test with Escherichia coli [23], 0.023 µg/mL; in the test on Escherichia coli [24] it was less than 0.25 µg/mL.
For the compound `CO[C@@]1(NC(=O)Cc2cccs2)C(=O)N2C(C(=O)O)=C(COC(N)=O)CS[C@@H]21` [CEFOXITIN], the MIC against Escherichia coli [7] was determined as 8 µg/mL (≈ 18.7 µM); with Escherichia coli [8], 4 µg/mL (≈ 9.36 µM); with Escherichia coli [9], 8 µg/mL (≈ 18.7 µM); against Escherichia coli [10], 8 µg/mL (≈ 18.7 µM); with Escherichia coli [11], 4 µg/mL (≈ 9.36 µM); in the test on Escherichia coli [12], 16 µg/mL (≈ 37.4 µM).
`CC(C)(O/N=C(\C(=O)N[C@@H]1C(=O)N2C(C(=O)[O-])=C(C[n+]3ccccc3)CS[C@H]12)c1csc(N)n1)C(=O)O` [CEFTAZIDIME]: the MIC in the test with Escherichia coli [13] was 0.25 µg/mL; in the test with Escherichia coli [7], more than 128 µg/mL; in the test with Escherichia coli [8] it was 1 µg/mL (≈ 1.83 µM); with Escherichia coli [14], less than 0.5 µg/mL; in the test on Escherichia coli [15], 0.125 µg/mL; with Escherichia coli [16], less than 0.5 µg/mL. For the same compound, the MIC is more than 32 µg/mL in the test on Escherichia coli [17]; 0.094 µg/mL in the test with Escherichia coli [18]; less than 0.5 µg/mL against Escherichia coli [19]; 0.125 µg/mL in the test on Escherichia coli [20]; more than 128 µg/mL against Escherichia coli [9]; 0.25 µg/mL (≈ 0.457 µM) in the test with Escherichia coli [10]. Besides, the MIC in the test on Escherichia coli [11] is 0.25 µg/mL (≈ 0.457 µM); in the test on Escherichia coli [12], 0.5 µg/mL (≈ 0.915 µM); against Escherichia coli [21] it was more than 32 µg/mL; in the test on Escherichia coli [22] it was 0.125 µg/mL; in the test on Escherichia coli [23], 0.5 µg/mL; in the test with Escherichia coli [24], less than 0.5 µg/mL.
As to `CO/N=C(\C(=O)N[C@@H]1C(=O)N2C(C(=O)O)=C(COC(N)=O)CS[C@H]12)c1ccco1` [CEFUROXIME], the MIC against Escherichia coli [7] was 128 µg/mL (≈ 302 µM); in the test with Escherichia coli [8], not above 0.125 µg/mL; in the test on Escherichia coli [9] it was 64 µg/mL (≈ 151 µM); against Escherichia coli [10] it was not above 0.125 µg/mL; with Escherichia coli [11] it was not above 0.125 µg/mL; against Escherichia coli [12], 0.25 µg/mL (≈ 0.589 µM).
Consider `C[C@@H](O)[C@H]1C(=O)N2C(C(=O)O)=C(SCCNC=N)C[C@H]12` [IMIPENEM ANHYDROUS], for which the MIC against Escherichia coli [8] was 0.25 µg/mL (≈ 0.835 µM); against Escherichia coli [9], 0.25 µg/mL (≈ 0.835 µM); against Escherichia coli [10], 0.25 µg/mL (≈ 0.835 µM); in the test with Escherichia coli [11] it was not above 0.125 µg/mL.
For `CCN1CCN(C(=O)N[C@@H](C(=O)N[C@@H]2C(=O)N3[C@@H]2SC(C)(C)[C@@H]3C(=O)O)c2ccccc2)C(=O)C1=O` [PIPERACILLIN], the MIC in the test on Escherichia coli [25] is 1 µg/mL; in the test with Escherichia coli [26] it was more than 128 µg/mL; with Escherichia coli [7], more than 128 µg/mL; against Escherichia coli [8], more than 128 µg/mL; with Escherichia coli [27], 2 µg/mL; with Escherichia coli [28], 0.5 µg/mL. The MIC in the test on Escherichia coli [29] is 2 µg/mL; with Escherichia coli [30] it was 1 µg/mL; in the test with Escherichia coli [9], more than 128 µg/mL; with Escherichia coli [10], 0.5 µg/mL (≈ 0.966 µM); against Escherichia coli [11], 2 µg/mL (≈ 3.86 µM); against Escherichia coli [12] it was 64 µg/mL (≈ 124 µM).
